Assay results taken from ChEMBL document CHEMBL5058577, “EUbOPEN Chemogenomics Library 2 (Multiplex)” (2022).
Non-standard residues stand in square brackets, D forms with d. Residues, ends and D or L forms follow the SMILES beside them.

Test system: Fibroblast
Experiment: Multiplex assay against human fibroblast
Assay type: toxicity, cell-based
Procedure, shortened: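 On a CQ1 microscope at 37°C and 5% CO2, live cells were imaged after compound addition. They had been stained at seeding with Hoechst33342, BioTracker Green Microtubule Cytoskeleton Dye, MitoTracker Red and Annexin V Alexa Fluor 680. CellPathfinder machine-learning gating assigned cells to Hoechst high-intensity objects or normal cells, normal cells to healthy, pyknosed or fragmented nuclei, and pyknosed cells to mitotic or apoptotic. Tubulin, mitochondrial-mass and membrane-permeability phenotypes are per cents of healthy-nucleus cells.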

[1] = 12 h, 1 µM, compound concentration 1 uM, replicate 1
[2] = 12 h, 1 µM, compound concentration 1 uM, replicate 2
[3] = 12 h, 10 µM, compound concentration 10 uM, replicate 1
[4] = 12 h, 10 µM, compound concentration 10 uM, replicate 2
[5] = 24 h, 1 µM, compound concentration 1 uM, replicate 1
[6] = 24 h, 1 µM, compound concentration 1 uM, replicate 2
[7] = 24 h, 10 µM, compound concentration 10 uM, replicate 1
[8] = 24 h, 10 µM, compound concentration 10 uM, replicate 2
[9] = 48 h, 1 µM, compound concentration 1 uM, replicate 1
[10] = 48 h, 1 µM, compound concentration 1 uM, replicate 2
[11] = 48 h, 10 µM, compound concentration 10 uM, replicate 1
[12] = 48 h, 10 µM, compound concentration 10 uM, replicate 2

CC(C)C[C@@H]1NC(=O)[C@@H](C(C)C)NC(=O)[C@@H]2CCCN2C(=O)[C@@H](CC(=O)O)NC(=O)[C@@H](Cc2c[nH]c3ccccc23)NC1=O [BQ-123] (cyclo(L[dW][dD]P[dV]))
Population Apoptotic (%) [1]: 57% | Population Fragmented Nuclei (%) [1]: 18% | Population Healthy Nuclei (%) [1]: 68% | Population Hoechst High Intensity Objects (%) [1]: 0% | Population Membrane Permeable-Phenotype (%) [1]: 1% | Population Mitochondria Different-Phenotype (%) [1]: 11% | Population Mitotic Cells (%) [1]: 42% | Population Normal (%) [1]: 100% | Population Pyknosed Nuclei (%) [1]: 13% | Population Tubulin-Different-Phenotype (%) [1]: 31% | Total Cell Count [1]: 105 | Population Apoptotic (%) [2]: 21% | Population Fragmented Nuclei (%) [2]: 22% | Population Healthy Nuclei (%) [2]: 58% | Population Hoechst High Intensity Objects (%) [2]: 3% | Population Membrane Permeable-Phenotype (%) [2]: 5% | Population Mitochondria Different-Phenotype (%) [2]: 2% | Population Mitotic Cells (%) [2]: 78% | Population Normal (%) [2]: 96% | Population Pyknosed Nuclei (%) [2]: 18% | Total Cell Count [2]: 157 | Population Apoptotic (%) [3]: 48% | Population Fragmented Nuclei (%) [3]: 15% | Population Healthy Nuclei (%) [3]: 65% | Population Hoechst High Intensity Objects (%) [3]: 2% | Population Membrane Permeable-Phenotype (%) [3]: 0% | Population Mitochondria Different-Phenotype (%) [3]: 9% | Population Mitotic Cells (%) [3]: 52% | Population Normal (%) [3]: 97% | Population Pyknosed Nuclei (%) [3]: 18% | Population Tubulin-Different-Phenotype (%) [3]: 33% | Total Cell Count [3]: 136 | Population Apoptotic (%) [4]: 33% | Population Fragmented Nuclei (%) [4]: 30% | Population Healthy Nuclei (%) [4]: 48% | Population Membrane Permeable-Phenotype (%) [4]: 4% | Population Mitochondria Different-Phenotype (%) [4]: 3% | Population Mitotic Cells (%) [4]: 66% | Population Pyknosed Nuclei (%) [4]: 20% | Population Tubulin-Different-Phenotype (%) [4]: 46% | Total Cell Count [4]: 134 | Population Apoptotic (%) [5]: 53% | Population Fragmented Nuclei (%) [5]: 19% | Population Healthy Nuclei (%) [5]: 66% | Population Hoechst High Intensity Objects (%) [5]: 1% | Population Membrane Permeable-Phenotype (%) [5]: 0% | Population Mitochondria Different-Phenotype (%) [5]: 5% | Population Mitotic Cells (%) [5]: 46% | Population Normal (%) [5]: 98% | Population Pyknosed Nuclei (%) [5]: 14% | Population Tubulin-Different-Phenotype (%) [5]: 24% | Total Cell Count [5]: 107 | Population Apoptotic (%) [6]: 24% | Population Fragmented Nuclei (%) [6]: 23% | Population Healthy Nuclei (%) [6]: 57% | Population Hoechst High Intensity Objects (%) [6]: 6% | Population Membrane Permeable-Phenotype (%) [6]: 3% | Population Mitochondria Different-Phenotype (%) [6]: 3% | Population Mitotic Cells (%) [6]: 75% | Population Normal (%) [6]: 93% | Population Pyknosed Nuclei (%) [6]: 18% | Population Tubulin-Different-Phenotype (%) [6]: 25% | Total Cell Count [6]: 166 | Population Apoptotic (%) [7]: 50% | Population Fragmented Nuclei (%) [7]: 19% | Population Healthy Nuclei (%) [7]: 64% | Population Hoechst High Intensity Objects (%) [7]: 8% | Population Membrane Permeable-Phenotype (%) [7]: 1% | Population Mitochondria Different-Phenotype (%) [7]: 5% | Population Mitotic Cells (%) [7]: 50% | Population Normal (%) [7]: 91% | Population Pyknosed Nuclei (%) [7]: 15% | Population Tubulin-Different-Phenotype (%) [7]: 32% | Total Cell Count [7]: 123 | Population Apoptotic (%) [8]: 29% | Population Fragmented Nuclei (%) [8]: 27% | Population Healthy Nuclei (%) [8]: 50% | Population Hoechst High Intensity Objects (%) [8]: 0% | Population Membrane Permeable-Phenotype (%) [8]: 11% | Population Mitochondria Different-Phenotype (%) [8]: 3% | Population Mitotic Cells (%) [8]: 70% | Population Normal (%) [8]: 99% | Population Pyknosed Nuclei (%) [8]: 22% | Population Tubulin-Different-Phenotype (%) [8]: 50% | Population Apoptotic (%) [9]: 50% | Population Fragmented Nuclei (%) [9]: 18% | Population Healthy Nuclei (%) [9]: 70% | Population Hoechst High Intensity Objects (%) [9]: 3% | Population Membrane Permeable-Phenotype (%) [9]: 0% | Population Mitochondria Different-Phenotype (%) [9]: 12% | Population Mitotic Cells (%) [9]: 50% | Population Normal (%) [9]: 96% | Population Pyknosed Nuclei (%) [9]: 11% | Population Tubulin-Different-Phenotype (%) [9]: 25% | Total Cell Count [9]: 109 | Population Apoptotic (%) [10]: 52% | Population Fragmented Nuclei (%) [10]: 28% | Population Healthy Nuclei (%) [10]: 56% | Population Hoechst High Intensity Objects (%) [10]: 4% | Population Membrane Permeable-Phenotype (%) [10]: 2% | Population Mitochondria Different-Phenotype (%) [10]: 4% | Population Mitotic Cells (%) [10]: 48% | Population Normal (%) [10]: 95% | Population Pyknosed Nuclei (%) [10]: 15% | Population Tubulin-Different-Phenotype (%) [10]: 39% | Total Cell Count [10]: 172 | Population Apoptotic (%) [11]: 70% | Population Fragmented Nuclei (%) [11]: 26% | Population Healthy Nuclei (%) [11]: 59% | Population Hoechst High Intensity Objects (%) [11]: 5% | Population Membrane Permeable-Phenotype (%) [11]: 1% | Population Mitochondria Different-Phenotype (%) [11]: 5% | Population Mitotic Cells (%) [11]: 29% | Population Normal (%) [11]: 94% | Population Pyknosed Nuclei (%) [11]: 13% | Population Tubulin-Different-Phenotype (%) [11]: 38% | Total Cell Count [11]: 129 | Population Apoptotic (%) [12]: 46% | Population Fragmented Nuclei (%) [12]: 45% | Population Healthy Nuclei (%) [12]: 42% | Population Hoechst High Intensity Objects (%) [12]: 6% | Population Membrane Permeable-Phenotype (%) [12]: 9% | Population Mitochondria Different-Phenotype (%) [12]: 3% | Population Mitotic Cells (%) [12]: 53% | Population Normal (%) [12]: 93% | Population Pyknosed Nuclei (%) [12]: 12% | Population Tubulin-Different-Phenotype (%) [12]: 51% | Total Cell Count [12]: 130
